Experiment: Toxicity liver stage against HepG2, at 10uM
Format: cell-based
Parameters: test concentration 10 uM, cell line HepG2-A16-CD81EGFP
Settings: human, HepG2-A16-CD81EGFP cells; read-out: INHIBITION
Summary of the method: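 Uninfected HepG2-A16-CD81EGFP cells, 3 × 10^3 per well, 1536-well, plated on prespotted compound at 10 μM final, parasite-free screening media added to match infected plates; puromycin 10 μM positive, DMSO 0.5% negative; run in parallel with 48 h PbLuc assay at 37 °C, 5% CO2; viability by CellTiter-Glo luminescence, normalized to controls.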

Row | SMILES | cytotoxicity at 10 µM [%]
1 | COc1ccc(C(=O)Nc2c(C)nc3cccc(C)n3c2=O)cc1 | 8.1
2 | CS(=O)(=O)N1CCN(C(=O)c2cnn3c2OCCC3)CC1 | -3.45
3 | CC1c2ncc(COCC3CCOCC3)n2CCN1C(=O)c1ccoc1 (configuration not stated) | 7.01
4 | CC(C)N1CCN(C)C2(CCN(C(=O)c3ccnnc3)CC2)C1=O | 8.64
5 | CC(C)(C)C(=O)N1CCC2(CC1)CC(Oc1ccccc1)CO2 (configuration not stated) | 4.12
6 | c1cncc(CN2CCn3cc(Cn4cccn4)nc3C2)c1 | 4.93
7 | CN1CC(=O)N(c2ccsc2)CC12CCN(Cc1nccn1C)C2 (configuration not stated) | -0.269
8 | COc1cccc2c1ccn2CC(=O)N1CCCC(C(=O)O)C1 (configuration not stated) | 6.28
9 | O=c1[nH]c2nc(N3CCOCC3)ncc2c(=O)n1-c1cccc(F)c1 | 9.32
10 | O=c1[nH]cnc2[nH]c(N3CCOCC3)nc12 | 2.9
11 | Cc1cnc2n(c1=O)C(CC(=O)NCc1cc(-c3cccs3)on1)CS2 (configuration not stated) | -1.51
12 | CC(=O)N1[C@H](Cn2cncn2)C[C@@H]2CN(c3ccc(C)nn3)CC[C@@H]21 | -13.4
13 | CS(=O)(=O)Nc1ccn(Cc2ccc(F)cc2Cl)n1 | 6.64
14 | CCN(CC)CCNS(=O)(=O)c1cccc(CSC)c1 | -7.99
15 | Cc1c(CN(C)C(=O)c2ccnn2C)cnn1C | -5.33
16 | CCc1nc(NCCCOC)c2c(n1)c(C)nn2C | 2.92
17 | Cc1nc2c(c(=O)[nH]1)CCN(Cc1ccc3c(c1)CCCN3C)C2 | -1.87
18 | Cc1nc(-c2ccnn2C)cc(C2CCCN(S(C)(=O)=O)C2)n1 (configuration not stated) | -0.66
19 | O=C(Cn1cc(Cl)cn1)NCCN1CCC(O)(c2ccc(F)cc2)CC1 | 3.41
20 | Nc1ncc(CN2CCC(O)(c3ccccc3F)CC2)cn1 | 1
21 | O=C(c1cnccn1)N1CCCC(Cc2ccccn2)C1 (configuration not stated) | 6.95
22 | O=C(c1cc[nH]n1)N1CCCC1c1cnccn1 (configuration not stated) | -25.4
23 | O=S(=O)(c1ccccc1)N1CCCC(c2nccs2)C1 (configuration not stated) | -23.4

Row | SMILES | cytotoxicity at 10 µM [%]
24 | COCC(=O)N1CCCCC1c1nccc(C)n1 (configuration not stated) | -14.6
25 | Cc1nc(C2CN(C)CCO2)cc(N2CCSCC2)n1 (configuration not stated) | -15.6
26 | COCCN1CCC(Cc2cncc(-c3ccc(C(=O)O)cc3)n2)CC1 | -27.6
27 | COCC(=O)N1CCCC1c1ccnc(Nc2cnccn2)n1 (configuration not stated) | -4.3
28 | CNc1cncc(C2CCCN(S(C)(=O)=O)C2)n1 (configuration not stated) | 3.19
29 | NC(=O)CN1CCC(NCc2cc(C(F)(F)F)ccc2Cl)CC1 | -3.01
30 | CC(NC1(CNS(C)(=O)=O)CCCC1)c1ccccc1 (configuration not stated) | 8.43
31 | O=C(Nc1ccc(N2CCCCC2)cn1)C1CCCN1C(=O)C1CC1 (configuration not stated) | -6.35
32 | O=C(CCC(F)(F)F)NCC1CCCS1 (configuration not stated) | -1.58
33 | Cc1cc(F)cc(S(=O)(=O)Nc2noc(C)n2)c1 | 3.11
34 | CCOC(=O)N(C)C1CCN(Cc2csc(C)n2)CC1 | -3.37
35 | CCNc1cc2c(nn1)CCN(C(=O)C1COc3ccccc3O1)C2 (configuration not stated) | -6.34
36 | COCCC(=O)N(Cc1ccccn1)Cc1ccccc1C | 2.14
37 | CC(CS(C)(=O)=O)N(C(=O)CCc1ccc(Cl)s1)C1CC1 (configuration not stated) | 1.92
38 | CCc1nc(NS(=O)(=O)c2cc(C)ccc2Br)no1 | 4.66
39 | CC(C)CN1CCN(C(=O)c2cccnc2-n2cncn2)CC1 | 1.53
40 | Cc1cc(CN2CCN(C(=O)Cc3ccccc3F)CC2)on1 | -4.02
41 | Cc1ccoc1C(=O)NCCOc1ccc(C(F)(F)F)cn1 | -4.02
42 | CC(C)c1nc(C2CCCN2C(=O)CN(C)Cc2ccccc2)no1 (configuration not stated) | -4.86
43 | COc1cncc(N2CCN(Cc3ccco3)CC2)n1 | 0.197
44 | CC(C)c1nc(C2CCCN2CCS(C)(=O)=O)no1 (configuration not stated) | 6.51
45 | CSc1ccc(OC(C)C(=O)Nc2cc[nH]n2)cc1 (configuration not stated) | 7.71
46 | Cc1cc(C)n(-c2cncc(N3CCN(C(=O)C(C)(C)C)CC3)n2)n1 | -3.22

Row | SMILES | cytotoxicity at 10 µM [%]
47 | O=C(CN1CCCC1Cn1cncn1)NC(C1CC1)C1CC1 (configuration not stated) | -12.8
48 | CC(=O)N1CC[C@]2(O)CCN(Cc3nc(C)c[nH]3)C[C@@H]2C1 | -5.79
49 | c1ccc(-c2cc(NCCCC3CCOC3)n3nccc3n2)cc1 (configuration not stated) | -0.309
50 | CCn1ncnc1C(C)NC(=O)Cc1cc2c(cc1Cl)OCCO2 (configuration not stated) | -6.38
51 | O=C(c1ccnc(CC2COc3ccccc3C2)c1)N1CCCC1 (configuration not stated) | 1.7
52 | Cc1cccc(OC2CN(C(=O)C3CC(=O)N(C4CC4)C3)C2)c1 (configuration not stated) | -0.503
53 | CC(C)n1cnnc1CN(C)C(=O)c1ccccc1-n1cncn1 | -1.49
54 | Nc1nnc(CCNC(=O)c2cccc(C3CCCNC3)c2)s1 (configuration not stated) | 2.9
55 | Cn1ncc2c(N3CCCN4CCC[C@H]4C3)nc(C(C)(C)C)nc21 | -128
56 | COc1ccc(CN2CCC(CO)(Cc3ccc(Cl)cc3)CC2)c(O)c1 | -134
57 | NC(=O)CN1CC2(CCC1=O)CCN(Cc1ccc(F)cc1Cl)CC2 | 3.59
58 | CCN(Cc1ccncc1)C(=O)C1COc2c(cccc2OC)C1 (configuration not stated) | 3.4
59 | O=C(CCN1CCNCC1)N1CCC2(CC1)c1ccccc1CC2O (configuration not stated) | -9.43
60 | CCc1cc(N(C)Cc2nonc2C)nc(N(C)C)n1 | -6.32
61 | NCCc1nc(N[C@@H](CO)c2ccccc2)c2ccccc2n1 | 9.24
62 | CCCN1CCC(Cc2nn3c(C(C)C)nnc3s2)CC1 | -6.17
63 | Cc1nn(C)c(Oc2ccc(Cl)cc2)c1CN1CCC(CN)C1 (configuration not stated) | -7.52
64 | O=C1CC[C@H]2CN(Cc3cccc(F)c3)CC[C@H]2N1CCc1c[nH]cn1 | -1.04
65 | O=C(Nc1ccc(F)cc1)N1CCC2(CCC(=O)N(C3CC3)C2)CC1 | 5.54
66 | COc1cc(-c2ccc(F)c3c2OC(CN)C3)cc(OC)c1OC (configuration not stated) | 1.35
67 | COc1ccc(/C=C/CN2CCC3(C2)CN(C)C(=O)O3)cc1 (configuration not stated) | 0.313
68 | CNC(=O)CN(C)c1nc(-c2ccncc2)nc2c1CCN(C(C)=O)C2 | -5.13
69 | CCn1nc(C)c(CCn2ccnc2-c2cc3n(n2)CCCNC3)c1C | -2.1

Row | SMILES | cytotoxicity at 10 µM [%]
70 | COc1ccc(F)cc1C(C(=O)O)N1CCSCC1 (configuration not stated) | -4.2
71 | O=C(c1ccc2c(c1)OCO2)N1CCC(Nc2cccnn2)CC1 | -15.6
72 | CCOc1ccnc(N2CCN(C(=O)c3ccc(OC)cc3)CC2)n1 | -15.6
73 | CN(CC(=O)NCc1ccccn1)C1CCCN(c2cccnn2)C1 (configuration not stated) | -9.06
74 | CC1CN(C)c2ccccc2N(C(=O)c2ccc(=O)n(C)c2)C1 (configuration not stated) | -3.51
75 | O=C(NCCn1ccnc1)N1CCCC1c1ccncc1 (configuration not stated) | -10.9
76 | NC(=O)Cn1cc(NC(=O)N2CCC(c3ccccc3)CC2)cn1 | -7.69
77 | CC(Cn1ccnc1)NC(=O)N1CCN(Cc2ccsc2)CC1 (configuration not stated) | -6.33
78 | CC(C)(C)C(O)CN1CCN(C(=O)c2ccc3c(c2)COC3)CC1 (configuration not stated) | -2.42
79 | CCc1noc(C)c1C(=O)N1CCCC1c1c(C)nn(C)c1C (configuration not stated) | -6.97
80 | c1coc(-c2noc(CN3CCCC3Cn3cncn3)n2)c1 (configuration not stated) | -0.282
81 | CN(Cc1ccsc1)C(=O)Nc1ccc(S(C)(=O)=O)cc1 | -4.77
82 | CCOc1ccnc(N2CCN(C(=O)c3cnc[nH]3)CC2)n1 | -2.06
83 | CCc1nc(CN(C)CC(N)=O)cs1 | -8.9
84 | CC(C)c1nc(CN(CC(N)=O)C(C)C)cs1 | -14.4
85 | Cc1cccc(C(=O)N2CCN(C(=O)Cc3ccccn3)CC2)c1C | -12.3
86 | Cn1cc(C(=O)CC2CCCN2C(=O)c2c[nH]c3ccccc23)cn1 (configuration not stated) | -1.39
87 | CN(C)CCN1CCC(CNCc2c[nH]nc2C(C)(C)C)CC1 | -3.21
88 | CCOCCN1CCN(CC(=O)N2CCCC2)CC1CC (configuration not stated) | -2.47
89 | Cc1nc(C)n(C2CCCN(C(=O)c3cn4cccnc4n3)C2)n1 (configuration not stated) | -0.776
90 | COCCCC(=O)N1CCC(Nc2cccnn2)CC1 | -3.69
91 | Cc1cnn(CC2CCCN2C(=O)c2cccnc2-n2cncn2)c1 (configuration not stated) | -3.29
92 | CC(C)(C)c1nc(CN2CCCC2CCc2ccccc2)no1 (configuration not stated) | -5.95

Row | SMILES | cytotoxicity at 10 µM [%]
93 | CCn1cnnc1CNC(=O)N1CCN(c2cccc(OC)c2)CC1 | -8.62
94 | Cc1ccc(NC2CCN(C(=O)c3ccsc3)CC2)nn1 | -9.08
95 | Cc1cc(CN(C)C(=O)c2cc3c([nH]c2=O)CCCC3=O)no1 | -3.59
96 | COc1ccccc1C1(C(=O)NCCN2CCOCC2)CCOCC1 | -11.6
97 | O=C(CCCOc1ccccc1Cl)N1CCCC(n2cncn2)C1 (configuration not stated) | -0.0868
98 | CCc1nc(CN2CCCC(NCc3nc4cccnc4[nH]3)C2)no1 (configuration not stated) | 1.92
99 | CN1CCOC(CNCc2nc(-c3ccccc3)cs2)C1 (configuration not stated) | -11.5
100 | COc1ncccc1NC(=O)C1CCN(S(C)(=O)=O)CC1 | -5.74
101 | COc1cccc(-c2nc(CNCCn3cccn3)cs2)c1 | 2.43
102 | c1csc(CN2C[C@@H]3COC[C@]3(COCc3ccncc3)C2)c1 | 18
103 | COc1ccc(CN2CCOC3(CCCN(c4nnc(C)o4)C3)C2)cc1 (configuration not stated) | -23.6
104 | Cc1cccc(CN2CCC[C@@H]3CN(C(=O)c4ccco4)C[C@@H]32)n1 | -3.49
105 | Cc1nc(CN2CCC3(CC2)C(=O)N(C)CCN3C)cs1 | 4.37
106 | Cc1nc(CN2CCO[C@@H]3CC(COc4ccccn4)C[C@H]32)cs1 (some centres not stated) | 8.57
107 | CNCCc1nc2cc(Cl)ccc2[nH]1 | 21.2
108 | O=C(NCc1ccccn1)[C@H]1COC[C@H]2CN(Cc3ccoc3)C[C@H]21 | 1.54
109 | CC1N(CC2CC2)C(=O)COC12CCN(Cc1nccs1)CC2 (configuration not stated) | -8.19
110 | O=C(Cc1ccsc1)N1Cc2nc(CN3CCCCC3)oc2C1 | 7.19
111 | c1cncc(COC[C@H]2CC[C@H]3[C@H](CCN3Cc3cccs3)O2)c1 | 3.45
112 | O=c1[nH]c2cn(-c3ccc(Br)cc3)c(=O)n2[nH]1 | -5.51

From ChEMBL document CHEMBL4513216, “Probing the Open Global Health Chemical Diversity Library for Multistage-Active Starting Points for Next-Generation Antimalarials” (ACS Infect Dis, 2020)
